Non-standard residues stand in square brackets, D forms with d. Residues, ends and D or L forms follow the SMILES beside them. Phe(4-F) = N[C@@H](Cc1ccc(F)cc1)C(=O)O; 1Nal = N[C@@H](Cc1cccc2ccccc12)C(=O)O
The compounds below were run against Beta-2 adrenergic receptor (Homo sapiens, UniProt P07550) (assay: Binding affinity towards cloned human Beta-2 adrenergic receptor).
Chain of Beta-2 adrenergic receptor (P07550 whole entry): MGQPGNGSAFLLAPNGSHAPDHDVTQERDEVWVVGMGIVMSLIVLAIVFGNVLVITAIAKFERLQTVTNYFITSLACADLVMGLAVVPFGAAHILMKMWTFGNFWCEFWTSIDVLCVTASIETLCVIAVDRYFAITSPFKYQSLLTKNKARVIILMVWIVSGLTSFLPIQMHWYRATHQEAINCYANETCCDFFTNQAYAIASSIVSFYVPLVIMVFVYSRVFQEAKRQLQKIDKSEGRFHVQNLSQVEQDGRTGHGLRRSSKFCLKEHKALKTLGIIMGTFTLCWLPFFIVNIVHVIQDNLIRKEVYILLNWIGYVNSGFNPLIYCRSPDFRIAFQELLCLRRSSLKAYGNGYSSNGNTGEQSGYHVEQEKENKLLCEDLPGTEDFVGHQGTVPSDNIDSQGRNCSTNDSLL

SMILES	IC50
NCCCCCOC[C@H]1O[C@@H](OCCc2c[nH]c3ccccc23)[C@H](OCc2ccccc2)C[C@@H]1OCc1ccccc1	3 µM
NCCCCCOC[C@H]1O[C@@H](OCCc2c[nH]c3ccccc23)[C@H](OCc2ccccc2)[C@@H](OCc2ccccc2)[C@@H]1OCc1ccccc1	3 µM

The compounds below were run against Somatostatin receptor (assay: Ability to inhibit binding of […]-CGP 23996 to somatostatin receptor on membranes from cerebral cortex).
Format: tissue-based

SMILES	IC50
NCCCCCOC[C@H]1O[C@@H](OCCc2c[nH]c3ccccc23)[C@H](OCc2ccccc2)[C@@H](OCc2ccccc2)[C@@H]1OCc1ccccc1	5 µM

The compounds below were run against T1, Substance-P receptor (Homo sapiens, UniProt P25103) (assay: Inhibition of Tachykinin receptor 1).
T1 sequence (P25103 whole entry): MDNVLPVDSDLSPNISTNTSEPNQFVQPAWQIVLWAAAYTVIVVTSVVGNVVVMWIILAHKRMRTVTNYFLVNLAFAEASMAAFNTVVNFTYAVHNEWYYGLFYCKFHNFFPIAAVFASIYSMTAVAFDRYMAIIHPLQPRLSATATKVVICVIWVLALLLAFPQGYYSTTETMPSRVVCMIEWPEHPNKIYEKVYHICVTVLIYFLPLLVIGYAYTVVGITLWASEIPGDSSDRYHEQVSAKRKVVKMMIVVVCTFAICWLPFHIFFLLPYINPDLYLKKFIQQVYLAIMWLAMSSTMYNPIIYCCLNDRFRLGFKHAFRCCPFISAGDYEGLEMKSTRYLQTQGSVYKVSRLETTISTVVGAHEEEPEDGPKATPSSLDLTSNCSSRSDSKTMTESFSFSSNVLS
How it was run: (§1)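 NK-1 receptor inhibition assay. IC50 is reported in nM as the mean ± SD.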

SMILES	IC50
C[C@H](O)[C@@H]1NC(=O)[C@H](Cc2ccccc2)NC(=O)[C@@H](Cc2c[nH]c3ccccc23)NC(=O)[C@H](Cc2ccccc2)NC(=O)[C@@H]2CCCN2C(=O)[C@H](Cc2ccccc2)NC1=O	0.095 µM
C[C@@H]1NC(=O)[C@@H]2CCCN2C(=O)[C@H](Cc2ccccc2)NC(=O)[C@H]([C@@H](C)O)NC(=O)[C@H](Cc2ccccc2)NC(=O)[C@@H](Cc2c[nH]c3ccccc23)NC1=O	0.549 µM
C[C@@H](O)[C@@H]1NC(=O)[C@H](Cc2ccc(F)cc2)NC(=O)[C@@H](Cc2c[nH]c3ccccc23)NC(=O)[C@H](Cc2cccc3ccccc23)NC(=O)[C@@H]2CCCN2C(=O)[C@H](Cc2ccccc2)NC1=O (cyclo([1Nal][dW][Phe(4-F)]TFP))	0.002 µM
C[C@@H]1NC(=O)[C@@H](Cc2c[nH]c3ccccc23)NC(=O)[C@H](Cc2ccccc2)NC(=O)[C@@H]2CCCN2C(=O)[C@H](Cc2ccccc2)NC(=O)[C@H]([C@@H](C)O)NC1=O	4.09 µM
CC(C)C[C@@H]1NC(=O)[C@@H](Cc2c[nH]c3ccccc23)NC(=O)[C@H](Cc2ccccc2)NC(=O)[C@@H]2CCCN2C(=O)[C@H](Cc2ccccc2)NC(=O)[C@H]([C@@H](C)O)NC1=O	2.73 µM
C[C@@H](O)[C@@H]1NC(=O)[C@H](Cc2ccc(F)cc2)NC(=O)[C@@H](Cc2c[nH]c3ccccc23)NC(=O)[C@H](Cc2ccccc2)NC(=O)[C@@H]2CCCN2C(=O)[C@H](Cc2ccccc2)NC1=O (cyclo(FPF[dW][Phe(4-F)]T))	0.028 µM
CC(C)[C@@H]1NC(=O)[C@H](CCCCN)NC(=O)[C@@H](Cc2c[nH]c3ccccc23)NC(=O)[C@H](Cc2ccc(O)cc2)NC(=O)[C@H](C)N(C)C(=O)[C@H](Cc2ccccc2)NC1=O [SEGLITIDE]	> 1 µM
C[C@@H](O)[C@@H]1NC(=O)[C@H](CCCCN)NC(=O)[C@@H](Cc2c[nH]c3ccccc23)NC(=O)[C@H](Cc2ccccc2)NC(=O)[C@@H]2CCCN2C(=O)[C@H](Cc2ccccc2)NC1=O (cyclo(PF[dW]KTF))	> 1 µM
C[C@@H](O)[C@@H]1NC(=O)[C@H](Cc2ccccc2)NC(=O)[C@@H](Cc2c[nH]c3ccccc23)NC(=O)[C@H](CO)NC(=O)[C@@H]2CCCN2C(=O)[C@H](Cc2ccccc2)NC1=O	0.596 µM
COc1ccc(C[C@@H]2NC(=O)[C@@H](Cc3c[nH]c4ccccc34)NC(=O)[C@H](Cc3ccccc3)NC(=O)[C@@H]3CCCN3C(=O)[C@H](Cc3ccccc3)NC(=O)[C@H]([C@@H](C)O)NC2=O)cc1 (cyclo(FPF[dW]Y(Me)T))	0.059 µM
C[C@@H](O)[C@@H]1NC(=O)[C@H](Cc2ccccc2)NC(=O)[C@@H](Cc2c[nH]c3ccccc23)NC(=O)[C@H](CC(=O)O)NC(=O)[C@@H]2CCCN2C(=O)[C@H](Cc2ccccc2)NC1=O (cyclo(D[dW]FTFP))	1.39 µM
C[C@@H](O)[C@@H]1NC(=O)[C@H](Cc2ccccc2)NC(=O)[C@@H](Cc2c[nH]c3ccccc23)NC(=O)[C@H](Cc2cccc3ccccc23)NC(=O)[C@@H]2CCCN2C(=O)[C@H](Cc2ccccc2)NC1=O (cyclo([1Nal][dW]FTFP))	0.015 µM
C[C@H](O)[C@@H]1NC(=O)[C@H](Cc2ccccc2)NC(=O)[C@@H](Cc2c[nH]c3ccccc23)NC(=O)[C@@H](Cc2ccccc2)NC(=O)[C@@H]2CCCN2C(=O)[C@H](Cc2ccccc2)NC1=O	0.496 µM
C[C@@H](O)[C@@H]1NC(=O)[C@H](Cc2ccc(O)cc2)NC(=O)[C@@H](Cc2c[nH]c3ccccc23)NC(=O)[C@H](Cc2ccccc2)NC(=O)[C@@H]2CCCN2C(=O)[C@H](Cc2ccccc2)NC1=O (cyclo(FPF[dW]YT))	1.05 µM
C[C@@H](O)[C@@H]1NC(=O)[C@H](Cc2ccccc2)NC(=O)[C@@H](Cc2c[nH]c3ccccc23)NC(=O)[C@H](CC2CCCCC2)NC(=O)[C@@H]2CCCN2C(=O)[C@H](Cc2ccccc2)NC1=O	0.198 µM
C[C@@H](O)[C@@H]1NC(=O)[C@H](Cc2ccccc2)NC(=O)[C@@H](Cc2c[nH]c3ccccc23)NC(=O)[C@H](CCc2ccccc2)NC(=O)[C@@H]2CCCN2C(=O)[C@H](Cc2ccccc2)NC1=O	0.085 µM

What follows are compounds tested against T1, Substance-P receptor (assay: Percent Inhibition against Tachykinin receptor 1 at 2 uM).

SMILES	inhibition
C[C@@H](O)[C@@H]1NC(=O)[C@H](Cc2ccccc2)NC(=O)[C@@H](Cc2c[nH]c3ccccc23)NC(=O)[C@@H]2CCCN2C(=O)[C@@H]2CCCN2C(=O)[C@H](Cc2ccccc2)NC1=O	51%

The compounds below were run against T1, Substance-P receptor (assay: Binding affinity towards Tachykinin receptor 1).
How it was run: as §1

SMILES	IC50
NCCCCCOC[C@H]1O[C@@H](OCCc2c[nH]c3ccccc23)[C@H](OCc2ccccc2)C[C@@H]1OCc1ccccc1	0.18 µM
CC(=O)NCCCCCOC[C@H]1O[C@@H](OCCc2c[nH]c3ccccc23)[C@H](OCc2ccccc2)[C@@H](OCc2ccccc2)[C@@H]1OCc1ccccc1	0.06 µM

Each compound was assayed against Somatostatin receptor (assay: Ability to inhibit binding of […]-CGP 23996 to somatostatin receptor on membranes from pituitary).

SMILES	IC50
NCCCCCOC[C@H]1O[C@@H](OCCc2c[nH]c3ccccc23)[C@H](OCc2ccccc2)[C@@H](OCc2ccccc2)[C@@H]1OCc1ccccc1	5 µM

Reference: ChEMBL document CHEMBL1129787, “Synthesis of potent cyclic hexapeptide NK-1 antagonists. Use of a minilibrary in transforming a peptidal somatostatin receptor ligand into an NK-1 receptor ligand via a polyvalent peptidomimetic” (J Med Chem, 1996)
